From ChEMBL document CHEMBL4513216, “Probing the Open Global Health Chemical Diversity Library for Multistage-Active Starting Points for Next-Generation Antimalarials” (ACS Infect Dis, 2020)

Assay: Toxicity liver stage against HepG2, at 10uM
Type: cell-based
Design: test concentration 10 uM, cell line HepG2-A16-CD81EGFP
Conditions: human, HepG2-A16-CD81EGFP cells; read-out: INHIBITION
Outline: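 Uninfected HepG2-A16-CD81EGFP cells, 3 × 10^3 per well, 1536-well, plated on prespotted compound at 10 μM final, parasite-free screening media added to match infected plates; puromycin 10 μM positive, DMSO 0.5% negative; run in parallel with 48 h PbLuc assay at 37 °C, 5% CO2; viability by CellTiter-Glo luminescence, normalized to controls.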

## CCn1ncnc1C(C)NC(=O)CC1CCN(C(C)C)CC1 (stereo not drawn)
  cytotoxicity at 10 µM: -133%

## CCn1ncc(CN2CCCC(C(=O)c3ccc(Cl)cc3)C2)c1C (stereo not drawn)
  cytotoxicity at 10 µM: 0.522%

## NC(=O)C1(CNCc2csc(-c3cccs3)n2)CCOCC1
  cytotoxicity at 10 µM: -19.3%

## CN1CCCc2c1nc1c(c2N)CCCC1
  cytotoxicity at 10 µM: 11.2%

## Cc1ccc(CN(CCN(C)C)C(=O)Cc2cn3ccccc3n2)o1
  cytotoxicity at 10 µM: -5.1%

## CN(C)C1Cc2ccccc2N(S(=O)(=O)c2cccc(C#N)c2)C1 (stereo not drawn)
  cytotoxicity at 10 µM: 9.89%

## CC(C)(C)C(C#N)NC(=O)c1ccc(Oc2cccnc2)cc1 (stereo not drawn)
  cytotoxicity at 10 µM: 5.21%

## Cc1ccccc1OCCN(C)Cc1noc(CC(C)C)n1
  cytotoxicity at 10 µM: -6.99%

## Cc1ccc(-c2cn[nH]c2C2CCCN(c3ccnc(C)n3)C2)cc1 (stereo not drawn)
  cytotoxicity at 10 µM: -1.78%

## CC(C1CCN(Cc2cnn(C)c2C2CC2)CC1)N(C)C (stereo not drawn)
  cytotoxicity at 10 µM: 7.88%

## CCN(CCN(C)C)c1nc(CCN)nc2sc(C)c(C)c12
  cytotoxicity at 10 µM: -1.78%

## CC1(C(=O)NC2CCCC2)CN(c2cnccn2)CCO1 (stereo not drawn)
  cytotoxicity at 10 µM: -33.9%

## CN(CCC1CCCCO1)c1nncc(-c2ccccc2)n1 (stereo not drawn)
  cytotoxicity at 10 µM: 1.37%

## CNc1nnc(SCc2nnc(C(C)(C)C)o2)s1
  cytotoxicity at 10 µM: -1.05%

## CCSc1cncc(N2CCC(NC(=O)C3CCCCC3)CC2)n1
  cytotoxicity at 10 µM: 16.8%

## COc1cc(N2CC[C@@H](O)[C@@H]2Cc2ccccc2)ncn1
  cytotoxicity at 10 µM: -52.1%

## O=C(c1ccc(-n2cnnn2)cc1)N1CCCC(n2ccnc2)C1 (stereo not drawn)
  cytotoxicity at 10 µM: -24.7%

## CCCS(=O)(=O)NCC(O)c1c(Cl)cccc1Cl (stereo not drawn)
  cytotoxicity at 10 µM: 7.52%

## COc1cccc(CNC(C)c2ccc(-n3ccnc3)cc2)c1OC (stereo not drawn)
  cytotoxicity at 10 µM: -35.1%

## CC(C)N(CCO)C(=O)C1CCC(=O)N(CCc2cccc(F)c2)C1 (stereo not drawn)
  cytotoxicity at 10 µM: -6.95%

## O=C(NC1CC1)N1Cc2[nH]nc(COc3cccnc3)c2C1
  cytotoxicity at 10 µM: 4.77%

## COC(=O)C1CCCCN1Cc1cccc(C(=O)NCc2ccco2)c1 (stereo not drawn)
  cytotoxicity at 10 µM: -12.5%

## CCc1nn(C)c(Cl)c1CN1CCC(c2cc(O)nc(C)n2)CC1
  cytotoxicity at 10 µM: -9.74%

## Cc1ccc(-c2cc(C(F)(F)F)nc(N3CCOCC3)n2)s1
  cytotoxicity at 10 µM: 0.452%

## Cn1cc(C2CC(=O)NC23CCN(CC2CC2)CC3)cn1 (stereo not drawn)
  cytotoxicity at 10 µM: -7.28%

## COc1ccc(C(=O)N2CC(=O)N(C3CCC3)CC(O)C2)cc1OC (stereo not drawn)
  cytotoxicity at 10 µM: 4.35%

## CNc1ncc(CN(C)C(=O)c2cccc(-n3cnnc3)c2)cn1
  cytotoxicity at 10 µM: 1.5%

## Cc1cc(C(F)(F)F)n2nc(C3CCN(S(=O)(=O)N(C)C)CC3)cc2n1
  cytotoxicity at 10 µM: -2.88%

## Cc1ncsc1CCC(=O)NC1CCN(Cc2cccs2)CC1
  cytotoxicity at 10 µM: -3.09%

## CNC(=O)[C@H]1C[C@@H]2CN(Cc3c(C)noc3C)C[C@@H]2N1C(C)=O
  cytotoxicity at 10 µM: -108%

## OCC1CCCCN1Cc1nc(Cc2cccc(F)c2)no1 (stereo not drawn)
  cytotoxicity at 10 µM: -137%

## COc1ccccc1CC(=O)N1CCCC(CNS(C)(=O)=O)C1 (stereo not drawn)
  cytotoxicity at 10 µM: 0.691%

## O=S1(=O)CCC(CNS(=O)(=O)N2CCc3ccccc3C2)C1 (stereo not drawn)
  cytotoxicity at 10 µM: -10.7%

## CC1(C)CC(N(Cc2cccnc2)Cc2cccc(F)c2)CC(C)(C)N1
  cytotoxicity at 10 µM: -6.41%

## c1cncc(NCCCNC2CCSC2)c1 (stereo not drawn)
  cytotoxicity at 10 µM: -3.62%

## COc1ccc(CN2C[C@@H](OCc3csc(C)n3)[C@H]3COC[C@H]32)cc1
  cytotoxicity at 10 µM: -17.3%

## CCOCC(=O)NC(C)Cc1ccccc1Br (stereo not drawn)
  cytotoxicity at 10 µM: -11%

## O=C(c1ccccn1)N1CC(S(=O)(=O)c2ccc(Cl)cc2)C1
  cytotoxicity at 10 µM: -12%

## COCC(=O)N1CCCC1c1ccnc(Nc2cnccn2)n1 (stereo not drawn)
  cytotoxicity at 10 µM: -4.3%

## Cc1nnc(NCC(c2ccco2)N2CCCCC2)c(C#N)c1C (stereo not drawn)
  cytotoxicity at 10 µM: -5.23%

## Cn1ncc2c1C(COCC1CC1)CN(Cc1ccncc1)C2 (stereo not drawn)
  cytotoxicity at 10 µM: 7.22%

## CC(C)NC(=O)C(C(C)C)n1cnc2cc(F)c(F)cc21 (stereo not drawn)
  cytotoxicity at 10 µM: 12.5%

## Cc1nc(CN2CCC3(CC2)C(=O)N(C)CCN3C)cs1
  cytotoxicity at 10 µM: 4.37%

## CN(C)S(=O)(=O)c1ccc(CN2CCCC2c2cccs2)o1 (stereo not drawn)
  cytotoxicity at 10 µM: -3.31%

## Cn1nc(Br)c2c(NCCSCCCO)ncnc21
  cytotoxicity at 10 µM: 14.5%

## COCc1noc(CN2CC(Cc3ccccc3)CC2=O)n1 (stereo not drawn)
  cytotoxicity at 10 µM: -0.472%

## Cc1occc1C(=O)NCC1OCCc2cn(C)nc21 (stereo not drawn)
  cytotoxicity at 10 µM: 4.33%

## Cc1ocnc1C(=O)N(C)[C@@H]1CC[C@@H](Oc2ccccc2)[C@@H]1O
  cytotoxicity at 10 µM: -0.658%

## CC(C)c1nc(C(=O)NCCn2ccnc2)nn1-c1cccc(F)c1
  cytotoxicity at 10 µM: -7.64%

## CCC1=NC2(CCC(C(=O)Nc3ccc(C)nc3)CC2)C(=O)N1C (stereo not drawn)
  cytotoxicity at 10 µM: 8.79%

## Cc1ccnc(C2(C)CCCN2S(=O)(=O)c2ccccc2)n1 (stereo not drawn)
  cytotoxicity at 10 µM: 0.435%

## O=C(Nc1cnccn1)[C@@H]1C[C@H]2OCC[C@H]2N(Cc2ccsc2)C1
  cytotoxicity at 10 µM: -2.31%

## O=C(NCCCn1ccnc1)Nc1ccn(CCc2ccccn2)n1
  cytotoxicity at 10 µM: -0.386%

## CC(C)N1CC(C(=O)NCc2ccnc(-n3cccn3)c2)CC1=O (stereo not drawn)
  cytotoxicity at 10 µM: -2.5%

## O=C1C(Nc2nccn3cnnc23)CCN1c1cccc(Cl)c1 (stereo not drawn)
  cytotoxicity at 10 µM: -1.7%

## CN1CCOC[C@H]1c1nc(-c2cccc(F)c2)c[nH]1
  cytotoxicity at 10 µM: -3.68%

## CN(C)c1ncc(C2Nc3cc(Cl)ccc3C3=NCCCN32)cn1 (stereo not drawn)
  cytotoxicity at 10 µM: -32%

## Cc1ncc(CNc2cnccc2CO)s1
  cytotoxicity at 10 µM: -24.7%

## CC(C)Nc1nc(N2CCCC2)nc2c1CN(c1ncc(F)cn1)CC2
  cytotoxicity at 10 µM: 13.5%

## CCCC(=O)N1CCCC1(C)c1nc(C)no1 (stereo not drawn)
  cytotoxicity at 10 µM: 0.79%

## Cc1nn(C)c(C)c1C1CCCN1CC(=O)Nc1ccncc1 (stereo not drawn)
  cytotoxicity at 10 µM: -5.53%

## CCCc1n[nH]cc1C(=O)NCC1COc2cc(OC)ccc2C1 (stereo not drawn)
  cytotoxicity at 10 µM: -0.506%

## N#CCCN(CCC#N)C(=O)c1cccc(N2CCNC2=O)c1
  cytotoxicity at 10 µM: -18.7%

## Cc1ccc(OCCN(C)Cc2ccc(S(=O)(=O)N(C)C)o2)cc1
  cytotoxicity at 10 µM: -14.8%

## c1coc(-c2noc(CN3CC(n4cccn4)C3)n2)c1
  cytotoxicity at 10 µM: 2.96%

## CN(C)[C@@H]1CCN(C(=O)c2ccco2)[C@H]1Cc1cnn(C)c1
  cytotoxicity at 10 µM: -81.9%

## CNc1nc(N2CCN(CC=C(C)C)C(CCO)C2)nc2c1CCC2 (stereo not drawn)
  cytotoxicity at 10 µM: -0.6%

## CCOc1ccccc1OC1CCN(Cc2ccn(C)c(=O)c2)CC1
  cytotoxicity at 10 µM: 3.91%

## Cc1cnc(N2CCOC3(CCCN(C)C3)C2)nc1 (stereo not drawn)
  cytotoxicity at 10 µM: 8.25%

## Cn1cc(C(=O)NCc2cn3c(n2)CN(CC2CCCC2)CC3)cn1
  cytotoxicity at 10 µM: 7.17%

## Cc1cc(NC(=O)N(C)C2CCCN(c3ccccc3)C2=O)n(C)n1 (stereo not drawn)
  cytotoxicity at 10 µM: 5.42%

## Cc1cccc(C(=O)N2CCN(C(=O)Cc3ccccn3)CC2)c1C
  cytotoxicity at 10 µM: -12.3%

## Cc1ccc(CN2CCc3nnc(COCCN(C)C)n3CC2)o1
  cytotoxicity at 10 µM: 2.9%

## O=C(NCCN1CCC(c2cccs2)CC1)Nc1cccs1
  cytotoxicity at 10 µM: -20.6%

## CS(=O)(=O)NCCCN1CCCCC1c1cc2ccccc2[nH]1 (stereo not drawn)
  cytotoxicity at 10 µM: -10.6%

## CCN(CC)C(=O)CN1CCCC(c2nc(C)c3c(n2)N(C)CCC3)C1 (stereo not drawn)
  cytotoxicity at 10 µM: 10.2%

## CC1CCN(S(=O)(=O)N2CCc3sccc3C2)CC1
  cytotoxicity at 10 µM: -30.8%

## CC(C)(C)CN[C@@H]1CO[C@H](CNC(=O)Nc2ccccc2)[C@H]1O
  cytotoxicity at 10 µM: 6.98%

## CC(C)N1CCc2[nH]nc(C(=O)N3CCCC3C)c2C1 (stereo not drawn)
  cytotoxicity at 10 µM: -6.25%

## COc1cccc(C(=O)N2CCOC3(CCCN(C(C)=O)C3)C2)c1 (stereo not drawn)
  cytotoxicity at 10 µM: -68.6%

## O=C(CC1CCCC1)N1CCC2(CCN2Cc2ccc(F)cc2)C1 (stereo not drawn)
  cytotoxicity at 10 µM: -5.66%

## COc1ccc(Cl)cc1CC(=O)N1CCN(CCO)CC1
  cytotoxicity at 10 µM: -9.51%

## Cc1nccn1C1CCCN(C(=O)c2sccc2-n2cnnn2)C1 (stereo not drawn)
  cytotoxicity at 10 µM: -12.2%
